Source: ChEMBL document CHEMBL4028890, “A Positive Allosteric Modulator of the Serotonin 5-HT2C Receptor for Obesity” (J Med Chem, 2017)
Activity calls are given as the source filed them. No cut-off for these calls is given here.

Key:
[1] = target: T1, 5-hydroxytryptamine receptor 2C (Homo sapiens) (UniProt P28335); assay: Positive allosteric modulation of human 5-HT2C receptor expressed in human HeLa-K1 cells assessed as potentiation of 5-HT-induced inositol monophosphate release at 10 uM after 20 mins by HTRF assay relative to control; assay type: functional, cell-based
T1 sequence (whole entry): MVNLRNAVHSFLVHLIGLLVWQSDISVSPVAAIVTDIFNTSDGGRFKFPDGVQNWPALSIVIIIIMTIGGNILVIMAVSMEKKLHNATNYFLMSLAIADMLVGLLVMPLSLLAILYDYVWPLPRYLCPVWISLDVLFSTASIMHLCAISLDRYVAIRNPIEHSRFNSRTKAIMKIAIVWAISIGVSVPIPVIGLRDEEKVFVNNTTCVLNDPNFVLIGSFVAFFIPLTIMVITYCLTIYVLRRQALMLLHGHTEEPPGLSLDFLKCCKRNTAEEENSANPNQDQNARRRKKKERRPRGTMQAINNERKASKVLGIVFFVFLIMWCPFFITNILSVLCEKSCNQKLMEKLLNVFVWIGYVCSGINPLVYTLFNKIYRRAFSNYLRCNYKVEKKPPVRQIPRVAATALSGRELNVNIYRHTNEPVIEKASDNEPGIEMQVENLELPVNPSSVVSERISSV
Procedure, shortened: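 IP-One HTRF assay in CHO-K1 cells (human 5-HT2A, 5-HT2B) or HeLa-K1 cells (human 5-HT2C), seeded and grown 24 h at 37 °C. Test compound and/or 5-HT added in stimulation buffer, then 20 min at 37 °C before IP1 read-out. Data normalized to 5-HT maximal effect and fitted by nonlinear regression. Triplicates, mean ± SD.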

[2] = tested on: Rattus norvegicus; assay: Antiobesity activity in Wistar rat assessed as reduction in food intake at 2 mg/kg, ip after 4 hrs; assay type: functional, organism-based
Procedure, shortened: (§1)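 Male Wistar rats, 200−250 g, aged 10−12 weeks, food-deprived 16 h before refeeding. Compound given ip in sterile saline; food and water intake measured at 30, 60, 120 and 240 min after food presentation. Where used, antagonist (3 mg/kg, ip) or other pretreatments were injected 30 min before the compound. Mean ± SEM, at least eight rats per group.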

[3] = tested on: Rattus norvegicus; assay: Antiobesity activity in Wistar rat assessed as reduction in food intake at 2 mg/kg, ip after 4 hrs in presence of 5-HT2C antagonist SB-242084; assay type: functional, organism-based; procedure, shortened: as §1
[4] = tested on: Rattus norvegicus; assay: Antiobesity activity in Wistar rat assessed as reduction in food intake at 2 mg/kg, ip measured up to 4 hrs; assay type: functional, organism-based; procedure, shortened: as §1

SMILES	Activity [1] [%]	other results
FC(F)(F)c1ccc(Cn2cc(CNc3cccnc3)c3ccccc32)cc1	8	
COc1ccc(Cn2cc(CNc3cccnc3)c3ccccc32)cc1	6	
Fc1ccc(Cn2cc(CNc3cccnc3)c3ccccc32)cc1	9	
Fc1ccc(Cn2cc(CNc3cccnc3)c3ccccc32)c(F)c1	9	
COc1ccccc1Cn1cc(CNc2cccnc2)c2ccccc21	0	
Cc1ccc(Cn2cc(CNc3cccnc3)c3ccccc32)cc1	24	
c1ccc(Cn2cc(CNc3cncnc3)c3ccccc32)cc1	20	
c1cncc(NCc2cn(CC3CC3)c3ccccc23)c1	0	
c1ccc(Cn2cc(CNc3cccnn3)c3ccccc32)cc1	9	
FC(F)(F)c1cccc(Cn2cc(CNc3cccnc3)c3ccccc32)c1	0	
Brc1ccccc1Cn1cc(CNc2cccnc2)c2ccccc21	0	
c1ccc(Cn2cc(CNc3ccncn3)c3ccccc32)cc1	0	
Fc1cccc(Cn2cc(CNc3cccnc3)c3ccccc32)c1	22	
Cc1ncccc1NCc1cn(Cc2ccccc2)c2ccccc12	0	
c1cncc(Cn2cc(CNc3cccnc3)c3ccccc32)c1	25	
Clc1ccccc1Cn1cc(CNc2cccnc2)c2ccccc21	7	
Cc1cccc(Cn2cc(CNc3cccnc3)c3ccccc32)c1	27	
Clc1ccc(Cn2cc(CNc3cccnc3)c3ccccc32)cc1	13	
O=C1Nc2cc(Cl)c(Cl)cc2N2CCNC[C@H]12		Activity [2]: inactive; Activity [3]: inactive; Activity [4]: Active
FC(F)(F)c1ccccc1Cn1cc(CNc2cccnc2)c2ccccc21	9	
